Reference: ChEMBL document CHEMBL2062488, “Exploration of diverse hinge-binding scaffolds for selective Aurora kinase inhibitors” (Bioorg Med Chem Lett, 2012)

Assays:
[1] = tested on: NCI-H1299; assay: Cell cycle arrest in human NCI-H1299 assessed as induction of polyploidy after 48 hrs by Hoechst staining-based fluorescence microscopic analysis; assay type: functional; conditions: NCI-H1299, 48 h
Method in brief: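 NCI-H1299 cells seeded at 4 K/well and left overnight to adhere. Compounds at varying concentrations added in duplicate wells, RPMI 1640 with 10% fetal calf serum, 37 °C for 48 h. Cells fixed in 3% formalin for 1 h, Hoechst-stained and imaged by high-content fluorescence microscopy (360/460 nm) for nuclear area. Polyploid (≥4N) cells had nuclear area >750. EC15 is the concentration giving 15% polyploid cells, from least-squares fit of log dose-response.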

[2] = target: T1, Aurora kinase A (Homo sapiens, UniProt O14965); assay: Inhibition of Aurora A kinase by HTRF analysis in presence of 1 mM ATP
T1 sequence (O14965 whole entry): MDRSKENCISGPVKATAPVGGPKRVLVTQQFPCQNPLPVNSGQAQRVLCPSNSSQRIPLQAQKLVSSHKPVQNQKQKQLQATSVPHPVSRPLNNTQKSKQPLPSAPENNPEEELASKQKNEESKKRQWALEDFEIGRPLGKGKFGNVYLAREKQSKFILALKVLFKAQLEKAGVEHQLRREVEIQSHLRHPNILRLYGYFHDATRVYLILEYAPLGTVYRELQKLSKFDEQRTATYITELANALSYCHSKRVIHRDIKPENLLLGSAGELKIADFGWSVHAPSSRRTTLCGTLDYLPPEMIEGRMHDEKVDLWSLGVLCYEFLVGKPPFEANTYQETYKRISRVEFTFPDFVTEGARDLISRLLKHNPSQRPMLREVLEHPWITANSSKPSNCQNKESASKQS

[3] = target: T2, Aurora kinase B (Homo sapiens, UniProt Q96GD4); assay: Inhibition of Aurora B kinase by HTRF analysis in presence of 1 mM ATP
T2 sequence (Q96GD4 whole entry): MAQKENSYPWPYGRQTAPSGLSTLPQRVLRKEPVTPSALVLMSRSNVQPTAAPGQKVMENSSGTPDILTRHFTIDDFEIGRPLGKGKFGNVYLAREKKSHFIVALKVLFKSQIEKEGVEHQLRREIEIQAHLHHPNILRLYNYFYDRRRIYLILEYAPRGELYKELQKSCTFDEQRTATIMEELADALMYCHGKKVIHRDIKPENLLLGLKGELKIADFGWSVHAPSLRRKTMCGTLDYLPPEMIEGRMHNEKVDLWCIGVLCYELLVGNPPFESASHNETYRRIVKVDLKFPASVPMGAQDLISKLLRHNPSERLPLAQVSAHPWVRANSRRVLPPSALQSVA

[4] = organism: Homo sapiens; assay: Selectivity ratio of IC50 for Aurora A kinase to IC50 for Aurora B kinase
[5] = Oral bioavailability in mouse at 10 mg/kg; assay type: ADME, organism-based; conditions: in vivo
[6] = Distribution half life in mouse at 3 mg/kg, iv; assay type: ADME, organism-based; set-up: dose 3 mg/kg, route intravenous; conditions: in vivo, read-out: alphat1/2 (converted)
[7] = Volume of distribution in mouse at 3 mg/kg, iv; assay type: ADME, organism-based; set-up: dose 3 mg/kg, route intravenous; conditions: in vivo
[8] = tested on: Mus musculus; assay: Inhibition of histone 3 phosphorylation in leukemia xenografted mouse model at 50 mg/kg, ip measured after 4 hrs; assay type: functional; conditions: route intraperitoneal
Method in brief: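 Leukemia-engrafted mouse model dosed 50 mpk IP. Histone H3 phosphorylation was measured 4 h after the dose as percent inhibition.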

[9] = Clearance in mouse at 3 mg/kg, iv; assay type: ADME, organism-based; set-up: dose 3 mg/kg, route intravenous; conditions: in vivo
[10] = tested on: Mus musculus; assay: AUC in mouse at 10 mg/kg, po; assay type: ADME, organism-based, Plasma; set-up: dose 10 mg/kg, route oral; conditions: in vivo
Method in brief: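 Pyrrolotriazines were given by oral cassette dosing at 10 mpk, with several compounds in one cassette. Oral exposure is reported as AUC.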

[11] = target: T3, Calcium/calmodulin-dependent protein kinase type IV (Homo sapiens, UniProt Q16566); assay: Inhibition of Camk4 in presence of 10 uM ATP
T3 sequence (Q16566 whole entry): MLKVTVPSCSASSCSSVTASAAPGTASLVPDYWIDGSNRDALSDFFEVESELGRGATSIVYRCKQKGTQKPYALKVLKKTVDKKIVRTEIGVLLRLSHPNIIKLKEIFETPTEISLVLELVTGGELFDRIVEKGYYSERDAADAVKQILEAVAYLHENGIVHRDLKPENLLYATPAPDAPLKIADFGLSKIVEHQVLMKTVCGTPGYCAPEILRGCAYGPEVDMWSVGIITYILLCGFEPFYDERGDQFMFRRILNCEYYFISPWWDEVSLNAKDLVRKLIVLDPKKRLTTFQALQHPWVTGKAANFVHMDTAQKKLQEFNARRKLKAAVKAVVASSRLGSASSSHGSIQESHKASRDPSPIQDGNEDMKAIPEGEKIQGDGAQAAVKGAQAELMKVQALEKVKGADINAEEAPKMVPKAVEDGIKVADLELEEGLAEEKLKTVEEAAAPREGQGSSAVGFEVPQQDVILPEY

[12] = target: T1, Aurora kinase A; assay: Inhibition of Aurora A kinase in presence of 10 uM ATP
[13] = target: T2, Aurora kinase B; assay: Inhibition of Aurora B kinase in presence of 10 uM ATP
[14] = target: Activin receptor type-1-like (Homo sapiens, UniProt P37023); assay: Inhibition of Alk1 in presence of 10 uM ATP
Sequence of Activin receptor type-1-like (P37023 whole entry): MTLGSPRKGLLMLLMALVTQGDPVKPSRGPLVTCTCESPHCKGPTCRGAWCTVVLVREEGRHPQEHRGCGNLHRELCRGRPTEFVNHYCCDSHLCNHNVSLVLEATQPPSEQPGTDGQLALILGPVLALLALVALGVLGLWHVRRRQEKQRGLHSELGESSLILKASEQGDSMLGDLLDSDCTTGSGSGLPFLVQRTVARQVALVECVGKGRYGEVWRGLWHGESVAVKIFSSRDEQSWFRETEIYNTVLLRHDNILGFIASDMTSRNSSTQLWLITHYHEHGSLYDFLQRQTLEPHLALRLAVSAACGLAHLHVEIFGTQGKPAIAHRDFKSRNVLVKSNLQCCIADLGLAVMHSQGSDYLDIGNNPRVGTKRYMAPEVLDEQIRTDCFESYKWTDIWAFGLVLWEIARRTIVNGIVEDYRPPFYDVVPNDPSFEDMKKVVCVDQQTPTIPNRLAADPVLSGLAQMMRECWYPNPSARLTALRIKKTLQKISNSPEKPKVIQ

[15] = target: T4, Serine/threonine-protein kinase PLK4 (Homo sapiens, UniProt O00444); assay: Inhibition of Plk4 in presence of 10 uM ATP
T4 sequence (O00444 whole entry): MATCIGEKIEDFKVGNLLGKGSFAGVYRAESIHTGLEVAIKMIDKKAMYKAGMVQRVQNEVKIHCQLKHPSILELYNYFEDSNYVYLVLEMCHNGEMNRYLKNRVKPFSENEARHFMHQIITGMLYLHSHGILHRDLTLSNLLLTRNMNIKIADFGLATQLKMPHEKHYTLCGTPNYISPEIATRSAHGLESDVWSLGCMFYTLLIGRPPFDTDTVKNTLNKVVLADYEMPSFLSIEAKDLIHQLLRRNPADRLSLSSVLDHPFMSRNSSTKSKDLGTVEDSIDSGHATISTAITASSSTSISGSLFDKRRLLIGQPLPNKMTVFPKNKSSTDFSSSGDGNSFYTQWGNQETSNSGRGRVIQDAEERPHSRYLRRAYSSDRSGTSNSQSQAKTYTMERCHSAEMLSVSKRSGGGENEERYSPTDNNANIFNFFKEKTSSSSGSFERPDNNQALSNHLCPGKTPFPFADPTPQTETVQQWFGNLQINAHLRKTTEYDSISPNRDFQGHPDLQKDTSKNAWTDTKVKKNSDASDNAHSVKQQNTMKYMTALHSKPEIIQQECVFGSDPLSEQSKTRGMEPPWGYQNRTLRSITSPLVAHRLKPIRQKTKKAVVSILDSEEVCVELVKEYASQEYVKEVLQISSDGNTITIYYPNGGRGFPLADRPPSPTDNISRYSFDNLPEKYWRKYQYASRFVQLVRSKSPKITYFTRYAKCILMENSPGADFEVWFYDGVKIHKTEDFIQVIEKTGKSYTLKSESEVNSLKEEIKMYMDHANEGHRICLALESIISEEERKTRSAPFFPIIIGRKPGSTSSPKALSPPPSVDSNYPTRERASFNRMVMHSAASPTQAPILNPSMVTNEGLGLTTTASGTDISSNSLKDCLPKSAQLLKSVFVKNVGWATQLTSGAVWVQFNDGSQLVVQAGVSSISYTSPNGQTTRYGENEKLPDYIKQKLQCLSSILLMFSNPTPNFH

Row | IC50 [2] | IC50 [3] | Ratio IC50 [4] | SMILES | EC15 [1] | also measured
1 |  |  |  | Nc1nsc2cccc(C(=O)Nc3cccc(CNC(=O)Nc4cccc(F)c4)c3)c12 | 0.018 µM | 
2 | > 12.5 µM | 450 nM |  | Nc1noc2cccc(C(=O)Nc3cccc(CC(=O)Nc4cccc(F)c4)c3)c12 |  | 
3 |  |  |  | Nc1nsc2cccc(C(=O)Nc3cccc(CNC(=O)Nc4ccc(C(F)(F)F)cc4)c3)c12 | 0.018 µM | 
4 | > 12.5 µM | 480 nM | > 26 | Nc1noc2cccc(C(=O)Nc3ccc(NC(=O)Nc4ccc(F)cc4)cc3)c12 |  | 
5 | 12.5 µM | 36 nM | 347 | Nc1nsc2cccc(C(=O)Nc3cccc(CNC(=O)Nc4ccc(F)c(F)c4)c3)c12 | 0.021 µM | 
6 |  |  |  | Nc1ncnn2ccc(C(=O)Nc3cccc(CNC(=O)Nc4ccc(C(F)(F)F)cc4)c3)c12 | 0.006 µM | 
7 | 4.78 µM | 7 nM | 696 | Nc1noc2cccc(C(=O)Nc3cccc(CNC(=O)Nc4ccc(F)c(F)c4)c3)c12 | 0.015 µM | bioavailability [5]: 31%; half-life [6]: 102 min; Vd [7]: 0.96 L/kg; inhibition in vivo at 50 mg/kg [8]: 87%; clearance [9]: 6.5 mL/min/kg; AUC [10]: 8 uM.hr/ml
8 |  |  |  | Nc1ncnn2ccc(C(=O)Nc3ccc(NC(=O)Nc4ccsc4)cc3)c12 | 0.006 µM | 
9 |  |  |  | Nc1n[nH]c2cccc(C(=O)Nc3cccc(CNC(=O)Nc4cccc(F)c4)c3)c12 | 0.111 µM | 
10 | > 12.5 µM | 140 nM | > 89 | Nc1noc2cccc(C(=O)Nc3ccc(NC(=O)Nc4ccc(Cl)cc4)cc3)c12 |  | 
11 | 0.088 µM | 36 nM | 2.4 | Nc1ncnn2ccc(C(=O)Nc3ccc(NC(=O)Nc4ccc(F)cc4)cc3)c12 | 0.016 µM | 
12 |  |  |  | Nc1ncnn2ccc(C(=O)Nc3cccc(CNC(=O)Nc4cccc(Cl)c4)c3)c12 | 0.002 µM | 
13 | > 12.5 µM | 55 nM | > 227 | Nc1noc2cccc(C(=O)Nc3cccc(CNC(=O)Nc4ccccc4F)c3)c12 | 0.124 µM | 
14 |  |  |  | Nc1noc2cccc(C(=O)Nc3cccc(CNC(=O)Nc4ccc(Cl)cc4)c3)c12 | 0.012 µM | 
15 |  |  |  | Cc1ccc(NC(=O)NCc2cccc(NC(=O)c3ccn4ncnc(N)c34)c2)cc1 | 0.001 µM | 
16 | > 12.5 µM | > 12500 nM |  | Nc1noc2cccc(C(=O)Nc3cccc(CNC(=O)Cc4cccc(F)c4)c3)c12 |  | 
17 |  |  |  | Nc1noc2cccc(C(=O)Nc3cccc(CNC(=O)Nc4ccc(C(F)(F)F)cc4)c3)c12 | 0.013 µM | bioavailability [5]: 77%; half-life [6]: 78 min; Vd [7]: 0.23 L/kg; clearance [9]: 2.17 mL/min/kg; AUC [10]: 61 uM.hr/ml
18 |  |  |  | Nc1ncnn2ccc(C(=O)Nc3ccc(NC(=O)NC4CCCC4)cc3)c12 | 0.015 µM | 
19 |  |  |  | Nc1ncnn2ccc(C(=O)Nc3cccc(CNC(=O)Nc4ccc(Cl)cc4)c3)c12 | 0.001 µM | 
20 |  |  |  | Cc1cccc(NC(=O)Nc2ccc(NC(=O)c3ccn4ncnc(N)c34)cc2)c1 | 0.009 µM | 
21 |  |  |  | Nc1ncnn2ccc(C(=O)Nc3cccc(CNC(=O)Nc4cccc(F)c4)c3)c12 | 0.002 µM | 
22 |  |  |  | Nc1noc2cccc(C(=O)Nc3cccc(CNC(=O)Nc4ccc(F)cc4)c3)c12 | 0.03 µM | 
23 |  | 9 nM |  | Nc1ncnn2ccc(C(=O)Nc3ccc(NC(=O)Nc4cccc(F)c4)cc3)c12 | 0.003 µM | IC50 [11]: > 10 µM; IC50 [12]: < 3 nM; IC50 [13]: < 3 nM; IC50 [14]: > 10 µM; IC50 [15]: < 3 nM
24 |  |  |  | Nc1n[nH]c2cccc(C(=O)Nc3cccc(CNC(=O)Nc4ccc(F)c(F)c4)c3)c12 | 0.143 µM | 
25 | 12.5 µM | 172 nM | 73 | Cn1nc(N)c2c(C(=O)Nc3cccc(CNC(=O)Nc4ccc(C(F)(F)F)cc4)c3)cccc21 |  | 
26 | 3.18 µM | 59 nM | 54 | Nc1noc2cccc(C(=O)Nc3cccc(CNC(=O)Nc4cccc(F)c4)c3)c12 | 0.003 µM | bioavailability [5]: 28%; half-life [6]: 42 min; Vd [7]: 0.54 L/kg; clearance [9]: 8.83 mL/min/kg; AUC [10]: 5 uM.hr/ml
27 |  |  |  | Cc1ccc(NC(=O)NCc2cccc(NC(=O)c3cccc4onc(N)c34)c2)cc1 | 0.001 µM | 
28 | 3.79 µM | 18 nM | 210 | Nc1noc2cccc(C(=O)Nc3cccc(CNC(=O)Nc4ccccc4)c3)c12 | 0.047 µM | 
